In data set [1] the target is 72 kDa type IV collagenase (Homo sapiens, UniProt P08253). The experiment in a line: Inhibition of recombinant human MMP-2 using Mca-Lys-Pro-Leu-Gly-Leu-Dap(Dnp)-Ala-Arg-NH2 as substrate incubated for 4 hrs measured every 15 secs for 20 mins by fluorimetric assay. The method in brief:
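Pro-MMP-2 was activated with 2 mM APMA for 1 h at 37 °C and used at 0.56 nM final. It was preincubated with inhibitor for 4 h at 25 °C in Tris 50 mM pH 7.5 buffer containing NaCl, CaCl2, Brij-35 and 1% DMSO. Substrate was at 2 µM final, ex 325/em 400 nm, run in duplicate. IC50 was taken from initial-velocity ratios, vi/vo = 1/(1+[I]/IC50).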

The test system of data set [2] is A2780. The experiment in a line: Cytotoxicity against human A2780 cells assessed as cell viability at 0.01 to 10 uM after 24 to 72 hrs by MTT assay. It is filed as cell-based. Conditions: a2780, 10 µM. In general terms: Formazan colour is commonly taken as a measure of viable cells.
The target in data set [3] is T1, Disintegrin and metalloproteinase domain-containing protein 17 (Homo sapiens, UniProt P78536). As to the kind of experiment: Inhibition of ADAM-17 in human A2774 cells assessed as inhibition of EGF-induced sALCAM release incubated for 30 mins prior to EGF induction measured after 18 hrs by ELISA. In kind it is cell-based. Background: In an ELISA, binding on a coated surface is turned into a signal by an enzyme label.

Data set [4] concerns the target T1, Disintegrin and metalloproteinase domain-containing protein 17. The experiment in a line: Inhibition of ADAM-17 in human A2780 cells assessed as inhibition of pervanadate-induced sALCAM release incubated for 30 mins prior to pervanadate induction measured after 90 mins by ELISA. It is filed as cell-based.
Data set [5] has as its target Matrix metalloproteinase-9 (Homo sapiens, UniProt P14780). The experiment in a line: Inhibition of recombinant human MMP-9 using Mca-Lys-Pro-Leu-Gly-Leu-Dap(Dnp)-Ala-Arg-NH2 as substrate incubated for 4 hrs measured every 15 secs for 20 mins by fluorimetric assay. The method, boiled down:
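Pro-MMP-9 was activated with 1 mM APMA for 1 h at 37 °C and used at 1.3 nM final. Inhibitor was incubated with enzyme for 4 h at 25 °C in Tris 50 mM pH 7.5, NaCl 150 mM, CaCl2 10 mM, 0.05% Brij-35, 1% DMSO. Substrate was at 2 µM final, ex 325/em 400 nm, in duplicate. IC50 was obtained from vi/vo = 1/(1+[I]/IC50).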

For data set [6], the target named is T1, Disintegrin and metalloproteinase domain-containing protein 17. As to the kind of experiment: Inhibition of ADAM-17 in human SKOV3 cells transfected with luciferase gene assessed as inhibition of pervanadate-induced sALCAM release incubated for 30 mins prior to pervanadate induction measured after 90 mins by ELISA. It is filed as cell-based, SK-OV-3.
For data set [7] the target is unchanged. The experiment in a line: Inhibition of ADAM-17 in human A2774 cells assessed as inhibition of pervanadate-induced sALCAM release incubated for 30 mins prior to pervanadate induction measured after 90 mins by ELISA. In kind it is cell-based.
In data set [8] the target is Matrix metalloproteinase-14 (Homo sapiens, UniProt P50281). As to the kind of experiment: Inhibition of recombinant human MMP-14 catalytic domain using Mca-Lys-Pro-Leu-Gly-Leu-Dap(Dnp)-Ala-Arg-NH2 as substrate incubated for 4 hrs measured every 15 secs for 20 mins by fluorimetric assay. The method in brief: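 MMP-14 catalytic domain was used at 1.0 nM final with no activation step. It was incubated with inhibitor for 4 h at 25 °C in Tris 50 mM pH 7.5 buffer with NaCl 150 mM, CaCl2 10 mM, 0.05% Brij-35 and 1% DMSO. Substrate was at 2 µM final, ex 325/em 400 nm, duplicate wells. IC50 was fitted by vi/vo = 1/(1+[I]/IC50).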

Data set [9] deals with T2, Interstitial collagenase (Homo sapiens, UniProt P03956).
T2 sequence (P03956 whole entry): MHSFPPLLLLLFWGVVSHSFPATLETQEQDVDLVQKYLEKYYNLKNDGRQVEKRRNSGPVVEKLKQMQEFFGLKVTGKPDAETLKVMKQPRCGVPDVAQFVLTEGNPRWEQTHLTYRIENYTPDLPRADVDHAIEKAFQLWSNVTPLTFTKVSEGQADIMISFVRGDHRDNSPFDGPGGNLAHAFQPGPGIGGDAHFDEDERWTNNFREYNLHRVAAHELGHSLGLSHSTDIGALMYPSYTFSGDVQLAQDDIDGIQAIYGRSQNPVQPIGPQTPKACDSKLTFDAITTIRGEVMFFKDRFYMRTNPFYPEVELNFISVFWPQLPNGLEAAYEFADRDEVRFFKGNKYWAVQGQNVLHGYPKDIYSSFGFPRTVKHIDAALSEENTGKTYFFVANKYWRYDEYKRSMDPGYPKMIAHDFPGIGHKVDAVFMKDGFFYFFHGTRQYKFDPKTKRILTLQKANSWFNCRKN
The experiment in a line: Inhibition of recombinant human MMP-1 using Mca-Lys-Pro-Leu-Gly-Leu-Dap(Dnp)-Ala-Arg-NH2 as substrate incubated for 4 hrs measured every 15 secs for 20 mins by fluorimetric assay. The method, boiled down: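 Pro-MMP-1 was activated with 2 mM APMA for 2 h at 37 °C. Enzyme (2.0 nM final) was incubated with inhibitor in Tris 50 mM pH 7.5, NaCl 150 mM, CaCl2 10 mM, 0.05% Brij-35, 1% DMSO for 4 h at 25 °C. Substrate was added at 2 µM final. Fluorescence (ex 325/em 400 nm) was read for initial rates, in duplicate. IC50 came from vi/vo = 1/(1+[I]/IC50).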

Data set [10] has as its target T3, Disintegrin and metalloproteinase domain-containing protein 10 (Homo sapiens, UniProt O14672).
T3 sequence (O14672 whole entry): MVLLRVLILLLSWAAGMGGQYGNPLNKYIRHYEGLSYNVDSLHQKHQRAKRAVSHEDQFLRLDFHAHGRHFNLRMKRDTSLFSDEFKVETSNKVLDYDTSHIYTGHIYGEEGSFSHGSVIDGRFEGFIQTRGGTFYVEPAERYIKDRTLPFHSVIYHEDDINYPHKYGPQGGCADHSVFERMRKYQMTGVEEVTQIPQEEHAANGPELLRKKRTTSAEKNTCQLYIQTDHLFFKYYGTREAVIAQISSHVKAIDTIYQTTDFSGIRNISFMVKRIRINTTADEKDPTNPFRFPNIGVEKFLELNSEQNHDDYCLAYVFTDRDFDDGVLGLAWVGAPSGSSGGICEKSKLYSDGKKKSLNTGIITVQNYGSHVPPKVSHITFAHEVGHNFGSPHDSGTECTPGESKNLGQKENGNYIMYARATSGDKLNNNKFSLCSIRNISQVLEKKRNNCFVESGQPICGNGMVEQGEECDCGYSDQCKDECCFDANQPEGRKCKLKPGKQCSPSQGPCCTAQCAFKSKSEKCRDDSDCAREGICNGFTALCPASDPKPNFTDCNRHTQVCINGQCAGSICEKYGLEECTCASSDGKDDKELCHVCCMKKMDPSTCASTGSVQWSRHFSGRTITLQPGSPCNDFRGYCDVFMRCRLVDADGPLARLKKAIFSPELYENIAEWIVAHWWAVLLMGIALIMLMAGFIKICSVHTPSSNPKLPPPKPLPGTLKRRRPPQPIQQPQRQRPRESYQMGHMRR
The experiment in a line: Inhibition of recombinant human ADAM-10 using Mca-Lys-Pro-Leu-Gly-Leu-Dap(Dnp)-Ala-Arg-NH2 as substrate incubated for 1 hr measured every 15 secs for 20 mins by fluorimetric assay. The method, boiled down: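 Enzyme at 20 nM final was preincubated with inhibitor for 1 h at 37 °C in pH 9 buffer (Tris 25 mM, ZnCl2 25 µM, 0.005% Brij-35). Substrate was at 10 µM final. Fluorescence (ex 325/em 400 nm) was followed for initial velocity, in duplicate. IC50 was calculated with vi/vo = 1/(1+[I]/IC50).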

The target in data set [11] is T1, Disintegrin and metalloproteinase domain-containing protein 17. As to the kind of experiment: Inhibition of recombinant human ADAM-17 using Mca-Lys-Pro-Leu-Gly-Leu-Dap(Dnp)-Ala-Arg-NH2 as substrate incubated for 30 mins measured every 15 secs for 20 mins by fluorimetric assay. The method, boiled down:
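Enzyme at 5 nM final was preincubated with inhibitor for 30 min at 37 °C in Tris 25 mM pH 9, ZnCl2 25 µM, 0.005% Brij-35. Substrate was at 2 µM final. Fluorescence increase (ex 325/em 400 nm) gave initial rates, in duplicate. IC50 was derived from vi/vo = 1/(1+[I]/IC50).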

Data set [12] shares this target. As to the kind of experiment: Inhibition of ADAM-17 in human A2780 cells assessed as inhibition of EGF-induced sALCAM release incubated for 30 mins prior to EGF induction measured after 18 hrs by ELISA. It is filed as cell-based.
For data set [13] the target is unchanged. As to the kind of experiment: Inhibition of ADAM-17 in human SKOV3 cells transfected with luciferase gene assessed as inhibition of EGF-induced sALCAM release incubated for 30 mins prior to EGF induction measured after 18 hrs by ELISA. It is filed as cell-based, SK-OV-3.
A short description of data set [14]: Cytotoxicity against human A2774 cells assessed as cell viability at 0.01 to 10 uM after 24 to 72 hrs by MTT assay. Conditions: a2774, 10 µM. In kind it is cell-based.
In data set [15] the test system is SK-OV-3. The experiment in a line: Cytotoxicity against human SKOV3 cells transfected with luciferase gene assessed as cell viability at 0.01 to 10 uM after 24 to 72 hrs by MTT assay. In kind it is cell-based. The settings on record: sk-ov-3, 10 µM.

What is called IC50 is the concentration that gives 50% inhibition.

T1 sequence (P78536 whole entry, the tested form may be a part): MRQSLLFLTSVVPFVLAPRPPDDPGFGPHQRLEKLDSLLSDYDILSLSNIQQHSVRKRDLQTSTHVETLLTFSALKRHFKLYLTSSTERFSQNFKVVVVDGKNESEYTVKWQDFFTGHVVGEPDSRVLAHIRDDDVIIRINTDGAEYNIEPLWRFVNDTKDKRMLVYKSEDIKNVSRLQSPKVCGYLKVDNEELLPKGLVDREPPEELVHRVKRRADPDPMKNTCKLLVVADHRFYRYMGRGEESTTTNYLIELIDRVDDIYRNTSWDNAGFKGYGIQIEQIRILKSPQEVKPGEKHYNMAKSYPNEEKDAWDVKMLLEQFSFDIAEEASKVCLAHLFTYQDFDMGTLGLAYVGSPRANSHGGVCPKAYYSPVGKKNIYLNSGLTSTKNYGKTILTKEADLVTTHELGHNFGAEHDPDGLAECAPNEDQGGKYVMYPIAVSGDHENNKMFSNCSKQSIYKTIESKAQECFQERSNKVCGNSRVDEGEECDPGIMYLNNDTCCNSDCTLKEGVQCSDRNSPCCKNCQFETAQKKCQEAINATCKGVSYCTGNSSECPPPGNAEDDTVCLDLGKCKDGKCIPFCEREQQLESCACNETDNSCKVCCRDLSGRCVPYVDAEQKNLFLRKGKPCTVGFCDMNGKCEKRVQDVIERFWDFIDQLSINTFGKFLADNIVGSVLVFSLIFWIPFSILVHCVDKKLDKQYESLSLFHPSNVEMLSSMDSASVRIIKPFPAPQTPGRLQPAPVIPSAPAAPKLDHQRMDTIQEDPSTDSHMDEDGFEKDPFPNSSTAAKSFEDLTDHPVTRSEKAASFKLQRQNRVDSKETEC
Matrix metalloproteinase-9, sequence (P14780 whole entry): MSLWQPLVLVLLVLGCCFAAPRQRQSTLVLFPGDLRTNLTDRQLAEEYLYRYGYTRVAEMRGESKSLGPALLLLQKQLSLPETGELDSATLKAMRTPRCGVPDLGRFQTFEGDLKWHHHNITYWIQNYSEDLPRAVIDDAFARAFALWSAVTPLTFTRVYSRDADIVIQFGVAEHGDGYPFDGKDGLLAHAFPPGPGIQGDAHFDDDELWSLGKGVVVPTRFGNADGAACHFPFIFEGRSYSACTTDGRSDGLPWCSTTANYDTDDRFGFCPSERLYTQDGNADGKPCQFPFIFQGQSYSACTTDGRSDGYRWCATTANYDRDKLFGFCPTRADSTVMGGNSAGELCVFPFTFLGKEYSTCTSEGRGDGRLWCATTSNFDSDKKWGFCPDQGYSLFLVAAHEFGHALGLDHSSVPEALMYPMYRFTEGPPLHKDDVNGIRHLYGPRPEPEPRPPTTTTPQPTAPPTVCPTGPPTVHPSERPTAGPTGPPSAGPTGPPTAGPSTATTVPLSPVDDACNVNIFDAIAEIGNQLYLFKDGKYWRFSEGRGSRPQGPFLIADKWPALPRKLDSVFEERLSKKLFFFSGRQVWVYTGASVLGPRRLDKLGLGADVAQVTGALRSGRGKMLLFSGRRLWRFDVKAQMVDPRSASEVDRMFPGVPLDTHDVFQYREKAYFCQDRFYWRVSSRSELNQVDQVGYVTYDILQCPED
72 kDa type IV collagenase, sequence (P08253 whole entry): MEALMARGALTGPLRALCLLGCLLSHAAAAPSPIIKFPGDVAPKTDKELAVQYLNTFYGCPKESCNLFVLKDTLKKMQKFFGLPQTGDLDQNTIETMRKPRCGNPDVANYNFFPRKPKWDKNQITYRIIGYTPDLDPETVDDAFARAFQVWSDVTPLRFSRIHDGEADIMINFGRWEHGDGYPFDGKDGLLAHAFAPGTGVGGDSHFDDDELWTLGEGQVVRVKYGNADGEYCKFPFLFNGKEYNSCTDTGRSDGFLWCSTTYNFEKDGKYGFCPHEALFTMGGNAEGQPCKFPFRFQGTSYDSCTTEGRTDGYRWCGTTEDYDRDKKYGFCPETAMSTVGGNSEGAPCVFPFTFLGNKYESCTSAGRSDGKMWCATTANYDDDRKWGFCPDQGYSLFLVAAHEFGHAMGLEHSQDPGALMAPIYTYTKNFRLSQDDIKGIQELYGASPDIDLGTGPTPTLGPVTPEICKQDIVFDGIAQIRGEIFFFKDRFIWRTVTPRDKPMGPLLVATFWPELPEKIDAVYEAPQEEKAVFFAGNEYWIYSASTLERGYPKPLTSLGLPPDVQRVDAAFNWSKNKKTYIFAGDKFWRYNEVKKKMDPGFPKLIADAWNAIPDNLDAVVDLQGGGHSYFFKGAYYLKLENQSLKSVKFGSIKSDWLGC

Consider `O=C(NCCC[C@@H](NS(=O)(=O)c1ccc(OCc2cc(Br)cc(Br)c2)cc1)C(=O)NO)OCc1ccccc1`, for which the IC50 in data set [1] turned out to be 1.44 µM; in data set [3], 7.63 µM; in data set [4] it was 0.349 µM; in [5], 4.4 µM; in data set [6] it was 0.35 µM; in [7], 0.274 µM. The concentration for half-maximal inhibition (IC50) in data set [8] was 68 µM; in data set [9], 370 µM; in data set [10] it was 0.3 µM; in [11], 0.011 µM; in data set [12], 10 µM; in [13], 5.64 µM. Moreover, the Activity entry in data set [2], in data set [14] and in [15] was “Non-toxic” each time.

Take `O=C(CNS(=O)(=O)c1ccc(OCc2cc(Br)cc(Br)c2)cc1)NO`: the IC50 was 1.75 µM in [1]; over 10 µM in data set [3]; 0.84 µM in [4]; 51 µM in data set [5]; 5.3 µM in data set [6]; over 10 µM in [7]. Moreover, the IC50 in data set [8] was 113 µM; in [9], over 500 µM; in data set [10] it was 39 µM; in data set [11], 0.105 µM; in [12] it was over 10 µM; in [13] it was over 10 µM. The Activity result in data set [2], in data set [14] and in data set [15] was “Non-toxic” throughout.

Consider `O=C(NCC[C@@H](NS(=O)(=O)c1ccc(OCc2cc(Br)cc(Br)c2)cc1)C(=O)NO)OCc1ccccc1`, for which the 50% inhibitory concentration (IC50) in data set [1] is 4.1 µM; in data set [3] it was over 10 µM; in [4], 0.825 µM; in [5], 11 µM; in [6], 2.1 µM; in data set [7] it was 1.39 µM. The 50% inhibitory concentration (IC50) in [8] is 104 µM; in data set [9], 400 µM; in data set [10], 8.2 µM; in [11] it was 0.043 µM; in data set [12] it was over 10 µM; in data set [13] it was 9.52 µM. In addition, the Activity result in [2], in [14] and in data set [15] was “Non-toxic” throughout.
